# Measured values from different studies.
# Each line is one published result; the experiments were not run side by side.
# Target: Serine/threonine-protein kinase PAK 1 (PAK1, Homo sapiens, UniProt Q13153)
SMILES,observed,mode,method,tested at,quantity,result
C#Cc1n[nH]c2c(-c3cn(C(C)c4ccccn4)c(=O)[nH]c3=O)cc(F)cc12 (centres unmarked),enzyme activity,inhibitor,,1 µM,inhibition,3.4%
Cc1nn(C)cc1-c1nc2c(N3CCN(Cc4ccc(Cl)cc4)CC3)c(Cl)cnc2[nH]1,binding,,competition with immobilised ligand,1 µM,remaining binding,100%
COc1ncccc1-c1cnn2ccc(N3CCN(C(=O)OC(C)C)CC3)nc12,binding,,competition with immobilised ligand,1 µM,remaining binding,100%
O=c1[nH]c2ccccc2n1C1CCN(Cc2ccc(-c3[nH]c4cc5ncnc5cc4nc3-c3ccccc3)cc2)CC1,cell-free assay,,,0.5 µM,remaining signal,90.6%
Cn1cc(-c2cc(F)cc(N3CCn4c(cc5c4CCCC5)C3=O)c2CO)cc(Nc2ccc(N3CCN(C4COC4)CC3)cn2)c1=O,enzyme activity,inhibitor,,0.1 µM,inhibition,5%
C#Cc1n[nH]c2c(-c3cn([C@@H](C)c4ccccc4)c(=O)[nH]c3=O)cc(F)cc12,enzyme activity,inhibitor,,0.1 µM,inhibition,5.7%
N#CC1(c2ccccn2)CCN(Cc2cc(C(=O)O)c(=O)n3ccccc23)CC1,cell-free assay,,competition with immobilised ligand,1 µM,remaining binding,86%
COc1cc(Nc2ncc(F)c(Nc3ccc4c(n3)NC(=O)C(C)(C)O4)n2)cc(OC)c1OC,binding,,competition with immobilised ligand,10 µM,inhibition,91%
Cn1cc(-c2cccc(N3CCc4c(sc5c4CC(C)(C)C5)C3=O)c2CO)cc(Nc2ccncn2)c1=O,enzyme activity,inhibitor,,1 µM,inhibition,9%
Cn1cncc1[C@@](O)(COc1ccc(C#N)cc1-c1ccc(OC(F)(F)F)cc1)c1ccc(C#N)cc1,cell-free assay,,competition with immobilised ligand,1 µM,remaining binding,100%
Nc1ncc(-c2nc(N3CCOCC3)nc(N3CCOCC3)n2)c(C(F)F)n1,binding,,competition with immobilised ligand,10 µM,remaining binding,63%
